Results from ChEMBL document CHEMBL1124310, “Antiinflammatory 2,6-di-tert-butyl-4-(2-arylethenyl)phenols” (J Med Chem, 1989).

Columns and labels:
[1] = target: T1, Polyunsaturated fatty acid 5-lipoxygenase (Homo sapiens) (UniProt P09917); assay: Inhibitory activity against lipoxygenase (LO) at 1 uM concentration
T1 sequence (whole entry): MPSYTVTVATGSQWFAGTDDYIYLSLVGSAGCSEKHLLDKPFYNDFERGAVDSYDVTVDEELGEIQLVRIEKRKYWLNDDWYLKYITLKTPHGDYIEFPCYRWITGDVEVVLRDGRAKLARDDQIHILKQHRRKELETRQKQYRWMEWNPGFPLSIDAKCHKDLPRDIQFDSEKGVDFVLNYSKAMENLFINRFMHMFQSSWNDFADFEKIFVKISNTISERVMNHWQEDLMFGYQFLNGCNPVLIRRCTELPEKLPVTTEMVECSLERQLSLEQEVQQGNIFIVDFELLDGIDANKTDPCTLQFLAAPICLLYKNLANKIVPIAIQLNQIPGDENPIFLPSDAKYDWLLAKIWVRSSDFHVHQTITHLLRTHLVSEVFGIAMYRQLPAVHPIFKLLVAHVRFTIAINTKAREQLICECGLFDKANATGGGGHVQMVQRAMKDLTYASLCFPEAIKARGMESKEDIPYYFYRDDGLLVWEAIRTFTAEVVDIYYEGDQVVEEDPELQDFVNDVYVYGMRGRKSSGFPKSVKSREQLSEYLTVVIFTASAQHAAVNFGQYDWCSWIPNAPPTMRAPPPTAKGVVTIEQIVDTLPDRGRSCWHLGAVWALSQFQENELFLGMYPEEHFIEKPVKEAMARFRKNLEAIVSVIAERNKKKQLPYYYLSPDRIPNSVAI
How it was run: (§1)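 Human peripheral blood leukocytes (5 × 10^6/0.5 mL) in pH 7.2 phosphate buffer with 0.6 mM Ca2+ and 1.0 mM Mg2+ incubated with compound for 15 min at 37 °C with shaking. 5-HETE band area measured as % of total radioactivity. Inhibition = (1 − cmd/cntl) × 100; single determination in duplicate; ANOVA, p<0.05.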

[2] = tested on: Rattus norvegicus; assay: Inhibitory activity against developing adjuvant-induced arthritis (Dev AA) in rat at 25 mg/kg concentration; type: functional
[3] = target: T2, Cyclooxygenase (Homo sapiens, UniProt P35354+P23219); assay: Inhibitory activity against Prostaglandin G/H synthase at 1 uM concentration; type: protein assay
How it was run: (§2)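 Human platelets (10^7/0.5 mL) in Ca2+-free pH 7 phosphate buffer incubated with compound for 15 min at 37 °C with shaking. Prostaglandin-thromboxane band areas measured as % of total radioactivity. Inhibition = (1 − cmd/cntl) × 100; single determination run in duplicate; ANOVA, p<0.05.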

[4] = target: T2, Cyclooxygenase; assay: Inhibitory activity against Prostaglandin G/H synthase at 10 uM concentration; type: protein assay; how it was run: as §2
[5] = target: T1, Polyunsaturated fatty acid 5-lipoxygenase (Homo sapiens); assay: Inhibitory activity against 5-lipoxygenase at 10 uM concentration; how it was run: as §1
[6] = tested on: Rattus norvegicus; assay: Inhibitory activity against developing adjuvant-induced arthritis (Dev AA) in rat at 50 mg/kg concentration; type: functional
[7] = target: T1, Polyunsaturated fatty acid 5-lipoxygenase (Homo sapiens); assay: Inhibitory activity against 5-lipoxygenase at 1 uM concentration; how it was run: as §1
[8] = target: T1, Polyunsaturated fatty acid 5-lipoxygenase (Homo sapiens); assay: Inhibitory activity against lipoxygenase (LO) at 10 uM concentration; how it was run: as §1
[9] = tested on: Rattus norvegicus; assay: Inhibitory activity against developing adjuvant-induced arthritis (Dev AA) in rat at 5 mg/kg concentration; type: functional
[10] = target: T2, Cyclooxygenase; assay: Inhibitory activity against Prostaglandin G/H synthase from human platelets was determined
[11] = tested on: Rattus norvegicus; assay: Inhibitory activity against developing adjuvant-induced arthritis (Dev AA) in rat at 5 mg/kg concentration; decrease in paw volume statistically significant compared to control.; type: functional
[12] = target: T1, Polyunsaturated fatty acid 5-lipoxygenase (Homo sapiens); assay: Inhibitory activity against lipoxygenase (LO) at 1 uM concentration; % inhibition not statistically different from control; how it was run: as §1
[13] = species: Rattus norvegicus; assay: Effective dose of compound to inhibit established adjuvant arthritis (EstAA) in rat; type: functional
How it was run: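 Arthritis induced in male Lewis rats with Mycobacterium butyricum adjuvant in the right hind footpad. Rats with arthritis established by day 14 after injection were selected, then dosed orally for 14 days. Noninjected paw volume measured by mercury displacement. % inhibition versus untreated arthritic controls.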

[14] = species: Rattus norvegicus; assay: Effective dose of compound to inhibit adjuvant-induced arthritis (Dev AA) in rat; type: functional
[15] = species: Rattus norvegicus; assay: Effective dose of compound to inhibit acetic acid induced writhing in rat was determined; type: functional
[16] = tested on: Rattus norvegicus; assay: Effective dose of compound to inhibit carrageenan induced paw edema in rat was determined; type: functional
How it was run: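 Male CD rats (150 ± 10 g), 10 per group. Compound or vehicle (1% acacia in water) given orally 1 h before subplantar injection of 0.1 mL 1% carrageenan in saline into the right hind paw. Paw volume measured by mercury displacement before dosing and 3 h after carrageenan; the difference is the edema volume.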

[17] = species: Rattus norvegicus; assay: Dose of compound to produce a 50% ulcerogenic response in rats was determined; type: functional
How it was run: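 Ulcerogenic dose: value taken as the dose giving 50% response on a graded scale, 0% = no ulcers or redness in stomach or intestines, 100% = major lesions in both stomach and intestines. Method follows a cited procedure.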

Row | SMILES | inhibition [1] [%] | inhibition [3] [%] | inhibition [4] [%] | inhibition [5] [%] | inhibition in vivo at 50 mg/kg [6] [%] | inhibition [7] [%] | inhibition [8] [%] | further results
1 | CCC(C)(C)c1cc(/C=C/c2cccnc2)cc(C(C)(C)CC)c1O | 27 |  |  |  |  |  |  | inhibition in vivo at 25 mg/kg [2]: 50%
2 | CC(C)(C)c1cc(/C=C/c2ccc(F)cc2)cc(C(C)(C)C)c1O |  | 52 | 70 | 46 | 58 | 23 |  | 
3 | COc1ccc(/C=C/c2cc(C(C)(C)C)c(O)c(C(C)(C)C)c2)cc1 | 18 |  |  |  | 0 |  | 12 | 
4 | CC(C)(C)c1cc(/C=C/C(=O)c2cccs2)cc(C(C)(C)C)c1O |  | 44 | 75 | 84 | 8 | 39 |  | 
5 | CC(C)(C)c1cc(/C=C/c2ccccn2)cc(C(C)(C)C)c1O | 34 |  |  |  | 74 |  | 88 | inhibition in vivo at 5 mg/kg [9]: 36%
6 | CC(C)(C)c1cc(/C=C/c2ccc[n+]([O-])c2)cc(C(C)(C)C)c1O |  | 24 | 73 | 59 |  | 21 |  | inhibition in vivo at 25 mg/kg [2]: 26%
7 | CC(C)(C)c1cc(/C=C/c2ccccc2C(=O)O)cc(C(C)(C)C)c1O |  | 21 | 53 |  |  | 10 |  | 
8 | Oc1ccc(/C=C/c2cccnc2)cc1 |  | 28 | 5 | 41 |  |  |  | 
9 | CC(C)(C)c1cc(C(=O)/C=C/c2ccsc2)cc(C(C)(C)C)c1O |  | 73 | 83 | 69 | 13 | 16 |  | 
10 | CC(C)(C)c1cc(/C=C/c2ccccc2)cc(C(C)(C)C)c1O |  | 34 | 79 | 14 | 42 | 12 |  | 
11 | CC(C)(C)c1cc(/C=C/c2ccc(Cl)c(Cl)c2)cc(C(C)(C)C)c1O |  | -16 | -5 | 3 | 10 | 18 |  | 
12 | CC(C)(C)c1cc(CCc2cccnc2)cc(C(C)(C)C)c1O | 13 |  |  |  |  |  | 63 | inhibition in vivo at 25 mg/kg [2]: 3%
13 | COc1ccc(/C=C/c2cc(C(C)(C)C)c(O)c(C(C)(C)C)c2)cc1OC | 12 |  |  |  | 26 |  | 20 | 
14 | Cc1ccc(/C=C/c2cc(C(C)(C)C)c(O)c(C(C)(C)C)c2)cc1 |  | 12 | 52 | 27 | 97 | 6 |  | inhibition in vivo at 5 mg/kg [9]: 55%
15 | CC(C)c1cc(/C=C/c2cccs2)cc(C(C)C)c1O | 82 |  |  |  |  |  |  | 
16 | CC(C)(C)c1cc(/C=C/c2cccs2)cc(C(C)(C)C)c1O | 25 |  |  |  | 77 |  | 88 | IC50 [10]: 63 nM; inhibition in vivo at 5 mg/kg [11]: 57%

Row | SMILES | inhibition [1] [%] | inhibition [3] [%] | inhibition [4] [%] | inhibition [5] [%] | inhibition in vivo at 50 mg/kg [6] [%] | inhibition [7] [%] | inhibition [8] [%] | further results
17 | CC(C)(C)c1cc(C/C=C/c2cccs2)cc(C(C)(C)C)c1O |  |  |  |  |  |  | 49 | inhibition [12]: 7%
18 | CCC(C)(C)c1cc(/C=C/c2cccs2)cc(C(C)(C)CC)c1O | 10 |  |  |  |  |  |  | inhibition in vivo at 25 mg/kg [2]: 40%
19 | CC(C)(C)c1cc(/C=C/c2ccsc2)cc(C(C)(C)C)c1O | 9 |  |  |  | 62 |  | 81 | inhibition in vivo at 5 mg/kg [9]: 31%
20 | CC(C)(C)c1cc(/C=C/c2cccc(C(F)(F)F)c2)cc(C(C)(C)C)c1O |  | 9 | 18 |  | 0 | 19 | 22 | 
21 | CC(C)(C)c1cc(/C=C2\CCOC2=O)cc(C(C)(C)C)c1O |  |  |  | 67 |  | 34 |  | inhibition in vivo at 5 mg/kg [9]: 39%; inhibition in vivo at 25 mg/kg [2]: 63%
22 | CC(C)(C)c1cc(C(=O)c2cccs2)cc(C(C)(C)C)c1O [PRIFELONE] | 17 |  |  |  |  |  | 82 | inhibition in vivo at 5 mg/kg [9]: 24%; inhibition in vivo at 25 mg/kg [2]: 96%
23 | CC(C)(C)c1cc(/C=C/C(=O)c2ccsc2)cc(C(C)(C)C)c1O |  | 56 | 80 |  | 0 | 53 | 91 | 
24 | CC(C)(C)c1cc(/C=C/c2ccncc2)cc(C(C)(C)C)c1O |  |  |  |  | 0 |  | 6 | 
25 | Cc1cc(/C=C/c2cccnc2)cc(C(C)(C)C)c1O | 75 |  |  |  |  |  | 85 | inhibition in vivo at 25 mg/kg [2]: 22%
26 | CC(C)(C)c1cc(C(=O)/C=C/c2cccs2)cc(C(C)(C)C)c1O |  | 72 | 83 |  | 0 | 10 | 59 | 
27 | CCOC(=O)/C(=C\c1cc(C(C)(C)C)c(O)c(C(C)(C)C)c1)c1cccnc1 |  | 54 | 78 | 83 | 24 | 23 |  | 
28 | CC(C)(C)c1cc(/C=C/c2ccc(Cl)cc2)cc(C(C)(C)C)c1O |  | 31 | 66 | 16 | 42 | 6 |  | 
29 | CC(C)(C)c1cc(/C=C/c2cccnc2)cc(C(C)(C)C)c1O | 26 |  |  |  | 82 |  | 84 | ED50 [13]: 4 mg/kg; ED50 [14]: 2.1 mg/kg; ED50 [15]: 3.9 mg/kg; inhibition in vivo at 5 mg/kg [11]: 56%; ED50 [16]: 16.5 mg/kg; UD50 [17]: 202 mg/kg
30 | CC(C)(C)c1cc(/C=C/c2cccnc2)ccc1O | 29 |  |  |  |  |  | 81 | inhibition in vivo at 25 mg/kg [2]: 3%
31 | CC(C)c1cc(/C=C/c2cccnc2)cc(C(C)C)c1O | 73 |  |  |  |  |  | 87 | inhibition in vivo at 25 mg/kg [2]: 17%
32 | CC(C)(C)c1cc(/C=C/c2ccc(Cl)s2)cc(C(C)(C)C)c1O | 19 |  |  |  | 45 |  | 28 | 
